For one data set, the system named is Candida tropicalis. The data set can be described thus: Fungicidal activity against Candida tropicalis cgmcc2.1975 incubated for 48 hrs followed by replating on YM agar plate and measured after 48 hrs. The data set is classed as functional. Put shortly:
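Yeast diluted in MOPS-buffered RPMI 1640 to (0.5–1) × 10^3 CFU/mL (CLSI M27-A2, modified) and mixed 1:1 with peptide serially diluted in 0.2% BSA. After 48 h at 28 °C, 50 μL per well was plated on YM agar and incubated 48 h at 28 °C. MFC taken as the lowest concentration killing ≥99.9% of cells. Three or more independent experiments, triplicate wells.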

For data set [1], the system named is Escherichia coli. The data set can be described thus: Antibacterial activity against Escherichia coli ATCC 25922 measured after 18 to 24 hrs in presence of ZnCl2. The data set is classed as functional.
Data set [2] relates to Escherichia coli. Kind of data set: Bactericidal activity against Escherichia coli UB1005 incubated for 24 hrs followed by replating on agar plate and measured after overnight incubation. The data set is classed as functional. The conditions noted are these: UB1005, 24 h, read-out: MBC>99.9. An outline of the steps:
(§1)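 Mid-log bacteria diluted in MHB to (0.5–1) × 10^5 CFU/mL and mixed 1:1 with peptide serially diluted in 0.2% BSA. After 24 h at 37 °C, 50 μL of each mixture was plated on agar and incubated overnight. MBC taken as the lowest concentration killing >99.9% of cells. At least three independent experiments, each with three technical replicates.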

Data set [3] has as its system Candida albicans. Kind of data set: Antifungal activity against Candida albicans cgmcc2.2086 measured after 48 hrs in presence of NaCl by broth microdilution method. The conditions noted are these: cgmcc2.2086, 48 h. The data set is classed as functional. In general terms: In broth dilution the organism is exposed to a series of concentrations in liquid medium.
Data set [4] is described as follows: Therapeutic index, ratio of MHC10 for hemolytic activity in human RBC to MIC95 against Candida parapsilosis cgmcc2.3989. The data set is classed as toxicity. Conditions: human red blood cells (erythrocytes), read-out: TI. Put shortly: (§2)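 Therapeutic index = MHC divided by MIC. MHC is the lowest concentration giving >10% lysis of human RBC (1 h, 37 °C, 1-128 µM, A576). MIC is 95% growth inhibition by broth microdilution: bacteria in MHB 24 h at 37 °C; Candida in MOPS-buffered RPMI 1640 at (0.5–1) × 10^3 CFU mL−1, 48 h at 28 °C.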

Another data set has as its system Salmonella typhimurium. Kind of data set: Antibacterial activity against Salmonella typhimurium C7731 measured after 24 hrs. The data set is classed as functional, Salmonella enterica subsp. enterica serovar Typhimurium. The conditions noted are these: Salmonella enterica, C7731, 24 h. An outline of the steps:
(§3)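 Broth microdilution adapted from NCCLS. Mid-log bacteria were diluted in MHB to a final (0.5–1) × 10^5 CFU mL−1. Peptides were serially diluted in 0.2% BSA and mixed with an equal volume of cells. After 24 h at 37 °C, MIC was read at A492 as the lowest concentration inhibiting 95% of growth. At least three independent experiments, each with three technical replicates.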

For data set [5], the system named is Candida albicans. Kind of data set: Antifungal activity against Candida albicans cgmcc2.2086 measured after 48 hrs in presence of NH4Cl by broth microdilution method. The data set is classed as functional. Conditions: cgmcc2.2086, 48 h.
The subject of data set [6] is Candida albicans. Kind of data set: Antifungal activity against Candida albicans cgmcc2.2086 measured after 48 hrs in presence of FeCl by broth microdilution method. The data set is classed as functional. Conditions: cgmcc2.2086, 48 h.
Data set [7] has as its system Escherichia coli. Kind of data set: Bactericidal activity against Escherichia coli ATCC 25922 incubated for 24 hrs followed by replating on agar plate and measured after overnight incubation. The data set is classed as functional. Conditions: ATCC 25922, 24 h, read-out: MBC>99.9. An outline of the steps: (§4)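 After the 24 h, 37 °C MHB microdilution (0.5–1 × 10^5 CFU mL−1 inoculum, peptides diluted in 0.2% BSA), 50 μL from each well was plated on agar and incubated overnight. MBC was taken as the lowest concentration killing >99.9% of cells. Three or more independent experiments, each with triplicate technical replicates.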

The subject of data set [8] is Staphylococcus aureus. Kind of data set: Antibacterial activity against Staphylococcus aureus ATCC 29213 measured after 18 to 24 hrs in presence of FeCl3. The data set is classed as functional.
Data set [9] concerns Escherichia coli. The data set can be described thus: Antibacterial activity against Escherichia coli 078 measured after 24 hrs. The data set is classed as functional. Conditions: Escherichia coli, 078, 24 h. Put shortly:
as §3

The test system of data set [10] is Staphylococcus aureus. Kind of data set: Antibacterial activity against Staphylococcus aureus ATCC 29213 measured after 18 to 24 hrs in presence of ZnCl2. The data set is classed as functional. An outline of the steps:
(§5)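 MIC broth microdilution (MHB, 0.2% BSA peptide diluent, A492, 95% inhibition) run in the presence of physiological salts at final concentrations of 6 μM NH4Cl or 8 μM ZnCl2. Three independent assays, each with three technical replicates.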

Data set [11] has as its system Pseudomonas aeruginosa. Kind of data set: Bactericidal activity against Pseudomonas aeruginosa ATCC 27853 incubated for 24 hrs followed by replating on agar plate and measured after overnight incubation. The data set is classed as functional. Conditions: ATCC 27853, 24 h, read-out: MBC>99.9. An outline of the steps: as §1
Data set [12] concerns Pseudomonas aeruginosa. Kind of data set: Antibacterial activity against Pseudomonas aeruginosa ATCC 27853 measured after 24 hrs. Conditions: ATCC 27853, 24 h. The data set is classed as functional. Put shortly:
as §3

Data set [13] concerns Candida albicans. The data set can be described thus: Antifungal activity against Candida albicans cgmcc2.2086 measured after 48 hrs in presence of KCl by broth microdilution method. Conditions: cgmcc2.2086, 48 h. The data set is classed as functional.
The subject of data set [14] is Escherichia coli. The data set can be described thus: Bactericidal activity against Escherichia coli 078 incubated for 24 hrs followed by replating on agar plate and measured after overnight incubation. The data set is classed as functional. Conditions: Escherichia coli, 078, 24 h; read-out: MBC>99.9. Put shortly: as §4
Data set [15] deals with Staphylococcus aureus. The data set can be described thus: Antibacterial activity against Staphylococcus aureus ATCC 29213 measured after 18 to 24 hrs in presence of NH4Cl. The data set is classed as functional. An outline of the steps: as §5
For data set [16], the system named is Candida albicans. The data set can be described thus: Antifungal activity against Candida albicans cgmcc2.2086 measured after 48 hrs in presence of CaCl by broth microdilution method. The data set is classed as functional. Conditions: cgmcc2.2086, 48 h.
In data set [17] the test system is Escherichia coli. Kind of data set: Antibacterial activity against Escherichia coli ATCC 25922 measured after 18 to 24 hrs in presence of KCl. The data set is classed as functional.
Data set [18] deals with Escherichia coli. The data set can be described thus: Antibacterial activity against Escherichia coli ATCC 25922 measured after 18 to 24 hrs in presence of NH4Cl. The data set is classed as functional.
The test system of data set [19] is Staphylococcus aureus. The data set can be described thus: Antibacterial activity against Staphylococcus aureus ATCC 25923 measured after 24 hrs. The data set is classed as functional. Conditions: ATCC 25923, 24 h. An outline of the steps: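 Broth microdilution modified from NCCLS. Mid-log bacteria at (0.5–1) × 10^5 CFU mL−1 in MHB, mixed with peptides serially diluted in 0.2% BSA. Incubated 24 h at 37 °C, read at A492. MIC taken as lowest concentration giving 95% growth inhibition. At least three independent experiments, each with three technical replicates.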

Another data set relates to Erythrocyte. Kind of data set: Hemolytic activity in human RBC measured after 1 hr. The data set is classed as ADME, cell-based. An outline of the steps:
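Fresh healthy-donor human erythrocytes at ~1% (v/v) in PBS pH 7.4, mixed 1:1 with peptide (1–128 µM), 1 h at 37 °C. After centrifugation at 1000×g, supernatant hemoglobin read at 576 nm. Untreated cells set 0% and 0.1% Triton X-100 set 100%. MHC defined as the concentration giving >10% hemolysis. Three or more independent experiments, triplicates.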

Data set [20] in a line: Therapeutic index, ratio of MHC10 for hemolytic activity in human RBC to MIC95 against Candida albicans cgmcc2.2086. The data set is classed as toxicity. The conditions noted are these: human red blood cells (erythrocytes), read-out: TI. Put shortly: as §2
Data set [21] is described as follows: Conformational stability in pH 7.4 sodium phosphate buffer assessed as absorption spectra at minimum dichroic band at 35 uM by CD spectra analysis. The data set is classed as physicochemical. Conditions: pH 7.4, 35 µM. Put shortly:
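CD spectra from 190 to 250 nm of peptide at 35 μM in 10 mM PBS, 30 mM SDS micelles or 50% TFE, recorded in a 1.0-mm quartz cell. Ellipticity was converted to mean residue ellipticity. Three independent scans, each averaged over more than 3 runs.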

Turning to H-AARIILRWFRR-NH2, the “MFC<=99.9” value in the data set on Candida tropicalis was 4 µM. Further, the MIC95 in the data set with Escherichia coli [1] was 2 µM; in the data set on Candida albicans [3], 16 µM; against Salmonella typhimurium, 4 µM; with Candida albicans [5] it was 8 µM; with Candida albicans [6], 8 µM; in the data set with Staphylococcus aureus [8], 4 µM. The MIC95 against Escherichia coli [9] is 2 µM; with Staphylococcus aureus [10], 2 µM; against Pseudomonas aeruginosa [12] it was 8 µM; in the data set on Candida albicans [13] it was 8 µM; with Staphylococcus aureus [15], 4 µM; with Candida albicans [16] it was 32 µM. For the same substance, the MIC95 in the data set with Escherichia coli [17] was found to be 2 µM; with Escherichia coli [18], 2 µM; in the data set with Staphylococcus aureus [19], 8 µM. Also, the MBC came out at 4 µM in the data set on Escherichia coli [2], 2 µM with Escherichia coli [7], 16 µM with Pseudomonas aeruginosa [11] and 4 µM with Escherichia coli [14]. In addition, the selectivity ratio in [4] and in data set [20] was 50.8 each time. Further, the MHC10 with Erythrocyte is > 128 µM. The “Wavelength of minimum CD band” value in data set [21] was 200 nm.

With H-AARIILRIRFR-NH2, the “MFC<=99.9” value against Candida tropicalis came to 4 µM. For the same substance, the MIC95 with Escherichia coli [1] came to 4 µM; with Candida albicans [3] it was 32 µM; against Salmonella typhimurium, 4 µM; in the data set on Candida albicans [5], 8 µM; in the data set with Candida albicans [6], 8 µM; in the data set with Staphylococcus aureus [8], 2 µM. In addition, the MIC95 with Escherichia coli [9] was found to be 2 µM; in the data set with Staphylococcus aureus [10] it was 2 µM; in the data set with Pseudomonas aeruginosa [12], 16 µM; in the data set with Candida albicans [13] it was 8 µM; with Staphylococcus aureus [15] it was 2 µM; in the data set on Candida albicans [16], 64 µM. In addition, the MIC95 in the data set on Escherichia coli [17] amounted to 2 µM; in the data set on Escherichia coli [18], 4 µM; against Staphylococcus aureus [19] it was 2 µM. Besides, the MBC with Escherichia coli [2] is 8 µM; with Escherichia coli [7], 4 µM; in the data set with Pseudomonas aeruginosa [11] it was 32 µM; in the data set on Escherichia coli [14] it was 4 µM. The selectivity ratio in data set [4] and in [20] was 25.4 each time. Moreover, the MHC10 with Erythrocyte amounted to 128 µM. Further, the “Wavelength of minimum CD band” value in data set [21] is recorded as 200 nm.

What is called MBC is the smallest concentration meeting the test's criterion for killing.

Values taken from ChEMBL document CHEMBL4350958, “Rational Design of Short Peptide Variants by Using Kunitzin-RE, an Amphibian-Derived Bioactivity Peptide, for Acquired Potent Broad-Spectrum Antimicrobial and Improved Therapeutic Potential of Commensalism Coinfection of Pathogens” (J Med Chem, 2019).
